# Assay outcomes (PubChem)
# m-calpain inh: inhibitors of pig calpain II; purified calpain II, fluorogenic peptide substrate, 30 min; inhibition, % at 16 µM; 220,000 compounds, 0.37% hits;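 active = inhibition above about 50%, limit read from the data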
# Efa HMGR inh: E. faecalis class II HMG-CoA reductase inhibition. purified E. faecalis HMGR, NADPH absorbance 340 nm kinetic. inhibition, % at 10 µM. 190,000 compounds, 0.41% hits. AID 1066;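 active = inhibition above a set limit, the median over all tested compounds plus 3 SD, cut at about 9.5% in these data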;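 note: enzyme runs in reverse so mevalonate oxidation gives rising NADPH absorbance; 0% = complete reaction with DMSO and 100% = background rate lacking mevalonate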
# Redox H2O2 prof: compounds producing H2O2 with reducing agent – biochemical, NIH compound library profiling, artefact control for MLSCN library redox annotation, primary screen. DTT-dependent redox cycling H2O2, phenol red/HRP absorbance; 100% = 100 µM peroxide control, 0% = buffer. 200,000 compounds, 0.03% hits. AID 878. activation, % at 10 µM;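 active = activation of at least 50% relative to the plate's high and low controls in the primary single-dose screen; inactive = activation below 50%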;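 note: compound incubated with DTT at 0.8 mM final as the reducing agent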
# Rad51 HR inh: blocks human Rad51 in homologous recombination | Q06609 | hRad51 DNA strand exchange, fluorescence dequenching | inhibition, % at 10 µM | 200,000 compounds, 0.085% hits | AID 1385;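 active = inhibition above 40% at the single screening dose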;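 note: 0% = DMSO control wells and 100% = blanks with heterologous ssDNA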
# Target sequence (Q06609 whole entry, looked up): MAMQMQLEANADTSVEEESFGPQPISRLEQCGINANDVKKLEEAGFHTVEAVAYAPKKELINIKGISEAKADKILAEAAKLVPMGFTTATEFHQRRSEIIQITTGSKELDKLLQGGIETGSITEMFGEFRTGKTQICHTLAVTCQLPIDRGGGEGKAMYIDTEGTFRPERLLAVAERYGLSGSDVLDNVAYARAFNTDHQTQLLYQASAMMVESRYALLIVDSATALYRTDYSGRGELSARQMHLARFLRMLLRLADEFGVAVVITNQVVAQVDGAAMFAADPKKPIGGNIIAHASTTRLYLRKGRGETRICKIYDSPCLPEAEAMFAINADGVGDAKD
#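 Read-out basis: percent inhibition relative to plate controls and blanks / Assay system: human Rad51 nucleoprotein filaments preassembled on unlabelled ssDNA / Timing: filaments 15 min 37 °C, then compound 30 min / Control set: per-plate controls and blanks / Technique: fluorescence dequenching at 485/520 nm / Compound: 10 µM final, single point / Also added: Fluorescein- and BHQ1-tagged 47-mer duplex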
# Pf gametocyte: kills late stage P. falciparum gametocytes | 150,000 compounds, 0.065% hits | inhibition, % at 10.9 µM | P. falciparum stage V gametocytes, ATP luminescence, 24 h;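 active = inhibition above the mean plus 3 SD of compounds within the control limits, set per campaign, cut at about 38% in these data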;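 note: 0% = DMSO wells and 100% = medium only without gametocytes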
# PKD1 inh: PKD1 (human) kinase inhibition. 200,000 compounds, 0.056% hits. inhibition, % (no concentration beside the values). Q15139. PKD1 kinase fluorescence polarization assay; in the data active = inhibition above about 50%
# * = called active by the depositor; i = inactive; x = no result given. Sampled rows, rich in hits. Any-hit rate of the full collection: about 0.81%.
SMILES,m-calpain inh,Efa HMGR inh,Redox H2O2 prof,Rad51 HR inh,Pf gametocyte,PKD1 inh
CC(=O)N1N=C(c2cccc(Br)c2)OC12CCCC2,-3,2,1,x,22,8
S=C1NCCc2ccc(Cl)cc2C1c1ccccc1 (stereo unspecified),11,17*,2,0,x,4
CC(C)Cn1c(-c2csc3c2CCCC3)n[nH]c1=S,50*,-10,1,x,x,-14
COC(c1ccccc1)c1nnc(CCC(=O)NCc2ccc3ncccc3c2)o1 (stereo unspecified),-21,-1,0,-1,-8,0
COc1cc(C(=O)Nc2cccc(-c3cn4cccnc4n3)c2)cc(OC)c1OC,i,1,0,4,-11,-12
CN(C)S(=O)(=O)c1cccc(C(=O)N=C2N=C3C=CC(Cl)=CN3Cc3ccccc32)c1,-14,x,x,x,-4,x
CCOc1ccc(Cn2c(=O)oc3ccccc32)cc1,x,x,x,x,18,x
COc1cccc(/C=C/C(=O)OCC(=O)Nc2ccc(N3CCOCC3)cc2)c1OC,-33,0,0,1,-4,-6
Cc1cc(C)c(S(=O)(=O)ON2C(=O)c3ccccc3C2=O)cc1C,13,0,-4,0,x,-2
COc1cc(CN2CCN(CCCc3ccccc3)C(CCO)C2)cc(OC)c1O (stereo unspecified),x,x,x,x,19,x
O=C1CC(C(=O)Nc2cccc(Cl)c2)n2ncnc2N1 (stereo unspecified),-4,12*,0,1,-20,-4
O=C1OC(c2cccs2)=N/C1=C/c1ccc(-c2cccc(C(=O)O)c2)o1,-32,16*,-2,-15,1,-2
CCN(C(=O)Cn1cc(C(F)(F)F)ccc1=O)c1c(N)n(Cc2ccccc2)c(=O)[nH]c1=O,-7,16*,0,-6,-12,-7
COC(=O)COc1ccc(NS(=O)(=O)c2cccc([N+](=O)[O-])c2)cc1,7,0,-1,6,x,0
CCOc1ccc(CNC(=O)CCS(=O)(=O)Cc2cccc(Cl)c2)cc1OC,-22,0,0,41*,21,-7
COc1cccc(CN(C)CC(=O)Nc2cccc(C(F)(F)F)c2)c1OC,63*,-2,-1,13,x,-6
COc1ccc(-n2ncc3c(NCc4cccs4)ncnc32)cc1,8,2,2,7,-26,-7
O=C1c2ccccc2C(=O)N1CCCC(=O)N1CCCc2ccccc21,57*,-2,-3,-7,x,-8
Cc1ccc2c(c1)C(c1ccccc1)CC(=O)O2 (stereo unspecified),-4,x,x,8,-18,x
CCN1C(=O)/C(=C\N(C)C)c2ccccc21,-6,11*,0,3,x,-6
O=C1/C(=C/c2cccs2)Sc2ccccc21,12,11*,0,-16,-2,-8
O=c1c2c(-c3cccs3)csc2ncn1-n1cccc1,81*,-5,1,-3,x,-4
CCCn1c(C)cc(C(=O)COc2ccc(C)nc2[N+](=O)[O-])c1C,8,-9,0,3,x,1
O=[N+]([O-])c1ccccc1NCCNS(=O)(=O)c1ccc(Cl)cc1,13,-3,-1,x,x,-19
COC(=O)c1c(N2C(=O)[C@H]3[C@@H](C2=O)[C@]2(C(=O)Nc4c2ccc(C)c4C)N2CCC[C@@H]32)sc(C)c1C,-59,-3,0,41*,x,3
SMILES,m-calpain inh,Efa HMGR inh,Redox H2O2 prof,Rad51 HR inh,Pf gametocyte,PKD1 inh
COc1cccc(-c2csc3ncnc(Sc4nnnn4C)c23)c1,x,x,x,x,-22,x
COC(=O)CCC(=O)Nc1cccc2ccccc12,-23,-6,1,-4,x,-4
CCCCCC(=O)Nc1cccc2ccccc12,-15,-2,0,43*,-8,-8
CCN1CCCc2cc(CN(CCN3CCOCC3)C(=S)Nc3ccccc3C)ccc21,-40,10*,0,-3,-18,3
CCOC(=O)c1cc(-c2ccc(F)cc2)n(CCC(=O)NC2CCN(Cc3ccccc3)CC2)c1C,-20,-6,0,-1,-12,-5
CC1CCN(Cc2cnc(Cl)s2)CC1,51*,-3,2,-4,2,-5
Cc1cc(C)c(NC(=O)COC(=O)Cc2ccsc2)c(C)c1,62*,-10,0,-3,15,2
CN1CCN(CCCNC(=O)c2nnc(Cc3c(F)cccc3Cl)o2)CC1,-2,10*,0,-5,x,6
